What was measured:
[1] = (§1) Inhibition of Trypanosoma brucei brucei cathepsin B
Summary of the method: (§2)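 Recombinant T. brucei cathepsin B at 40 nM with Z-Phe-Arg-AMC in buffer A (100 mM Na acetate pH 5.5, 5 mM DTT, 0.001% Triton X-100). Enzyme was preincubated 5 min at 25 °C with inhibitor (500–10,000 nM, DMSO serial dilutions) before substrate addition. Cleavage was followed by fluorescence at ex 355/em 460 nm, 25 °C. IC50 was taken from a semi-log rate versus concentration plot.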

[2] = target: Cruzipain (Trypanosoma cruzi) (UniProt P25779); test: (§3) Inhibition of cruzain; parameters: concentration or dose not given beside the values; conditions: concentration not given here
Sequence of Cruzipain (Trypanosoma cruzi) (P25779 123-467 limits assumed): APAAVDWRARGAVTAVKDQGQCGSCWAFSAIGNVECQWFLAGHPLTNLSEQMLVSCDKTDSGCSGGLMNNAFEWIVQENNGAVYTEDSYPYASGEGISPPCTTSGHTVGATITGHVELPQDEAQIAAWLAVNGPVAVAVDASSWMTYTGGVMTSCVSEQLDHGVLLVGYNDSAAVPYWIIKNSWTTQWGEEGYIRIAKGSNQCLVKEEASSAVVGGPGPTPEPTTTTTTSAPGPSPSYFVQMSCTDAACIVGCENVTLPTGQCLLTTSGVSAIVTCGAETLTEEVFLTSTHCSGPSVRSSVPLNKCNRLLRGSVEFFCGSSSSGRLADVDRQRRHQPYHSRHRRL
Summary of the method: (§4)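 Recombinant enzyme at 4 nM with Z-Phe-Arg-AMC substrate in buffer A (100 mM Na acetate pH 5.5, 5 mM DTT, 0.001% Triton X-100). Enzyme and inhibitor were preincubated 5 min at 25 °C, then substrate was added. Inhibitor serial dilutions were made in DMSO, 10–10,000 nM. IC50 was read directly from a semi-log plot of rate versus inhibitor concentration.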

[3] = test system: Trypanosoma brucei brucei; test: Antimicrobial activity against Trypanosoma brucei brucei; type: functional; parameters: concentration or dose not given beside the values
[4] = target: Rhodesain (Trypanosoma brucei rhodesiense) (UniProt Q95PM0); test: (§5) Inhibition of rhodesain; parameters: concentration or dose not given beside the values; conditions: concentration not given here; summary of the method: as §4
Sequence of Rhodesain (Trypanosoma brucei rhodesiense) (Q95PM0 1-450): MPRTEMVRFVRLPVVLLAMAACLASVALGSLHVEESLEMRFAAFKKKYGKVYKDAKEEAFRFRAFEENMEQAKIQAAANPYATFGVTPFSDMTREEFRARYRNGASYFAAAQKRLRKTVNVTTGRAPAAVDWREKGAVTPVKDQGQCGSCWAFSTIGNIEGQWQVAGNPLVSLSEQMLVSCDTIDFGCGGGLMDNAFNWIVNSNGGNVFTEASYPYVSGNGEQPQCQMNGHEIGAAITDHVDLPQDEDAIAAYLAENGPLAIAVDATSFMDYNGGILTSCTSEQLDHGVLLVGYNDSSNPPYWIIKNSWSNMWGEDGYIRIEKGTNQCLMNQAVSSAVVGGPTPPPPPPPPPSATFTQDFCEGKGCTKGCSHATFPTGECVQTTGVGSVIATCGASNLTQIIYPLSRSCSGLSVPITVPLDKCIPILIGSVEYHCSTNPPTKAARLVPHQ

Cruzipain = Cruzipain (Trypanosoma cruzi, UniProt P25779); test: as §3; summary of the method: as §4
Sequence of Cruzipain (P25779 whole entry): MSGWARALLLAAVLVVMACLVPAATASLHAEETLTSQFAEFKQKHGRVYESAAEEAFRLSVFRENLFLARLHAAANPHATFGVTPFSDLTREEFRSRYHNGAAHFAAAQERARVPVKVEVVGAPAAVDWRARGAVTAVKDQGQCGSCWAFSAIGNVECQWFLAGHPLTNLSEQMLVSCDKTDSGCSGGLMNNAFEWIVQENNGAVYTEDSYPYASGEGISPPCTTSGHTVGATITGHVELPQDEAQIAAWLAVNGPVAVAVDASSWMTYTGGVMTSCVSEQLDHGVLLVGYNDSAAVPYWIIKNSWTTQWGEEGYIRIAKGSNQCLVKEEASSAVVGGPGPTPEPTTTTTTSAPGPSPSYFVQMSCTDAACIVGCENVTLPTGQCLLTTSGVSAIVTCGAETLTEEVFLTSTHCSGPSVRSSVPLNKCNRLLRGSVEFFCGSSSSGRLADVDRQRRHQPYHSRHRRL

[5] = target: Cruzipain (Trypanosoma cruzi) (UniProt P25779); test: Ratio of kinact to ki for cruzain; parameters: unit not given here
Summary of the method: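 Continuous assay: enzyme was added by the instrument to inhibitor dilutions with Z-Phe-Arg-AMC in pH 5.5 acetate/DTT buffer while fluorescence was recorded. Progress curves were followed 5 min at 25 °C over a 10-fold dilution range of inhibitor. kobs came from pseudo-first-order fits. For hyperbolic kobs dependence, kinact and Ki were fitted by nonlinear regression to a two-step irreversible mechanism with substrate correction.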

[6] = test system: Trypanosoma brucei brucei; test: as §1; conditions: concentration not given here; summary of the method: as §2
Rhodesain = Rhodesain (Trypanosoma brucei rhodesiense, UniProt Q95PM0); test: as §5; summary of the method: as §4
Sequence of Rhodesain (Q95PM0 whole entry): as the sequence (Q95PM0 1-450) above

Row | inhibition [2] [%] | inhibition [4] [%] | Ratio [5] | Compound | IC50 [1] [nM] | Inhibition [3] [%] | IC50 (Cruzipain) [nM] | inhibition [6] [%] | IC50 (Rhodesain) [nM]
1 | 100 | 72 |  | CN1CCN(C(=O)N[C@@H](Cc2ccccc2)C(=O)N[C@H](/C=C/S(=O)(=O)c2ccccc2)CCc2ccccc2)CC1 [K-777] | 2000 | 99 |  |  | 
2 |  |  | 330000 | O=C(N[C@@H](Cc1ccccc1)C(=O)N[C@@H](CCc1ccccc1)C(=O)[C@@H]1CO1)OCc1ccccc1 |  |  | 10 |  | 
3 |  |  | 128000 | O=C(N[C@@H](Cc1ccccc1)C(=O)N[C@@H](CCc1ccccc1)C(=O)[C@H]1CO1)OCc1ccccc1 |  |  | > 1000 |  | 
4 | 5 | -4 |  | CCOC(=O)[C@H]1O[C@H]1[C@H](O)[C@H](CCc1ccccc1)NC(=O)[C@H](Cc1ccccc1)NC(=O)OCc1ccccc1 |  | -37 |  | 6 | 
5 | 1 | 3 |  | CCOC(=O)[C@@H]1O[C@H]1[C@@H](O)[C@H](CCc1ccccc1)NC(=O)[C@H](Cc1ccccc1)NC(=O)OCc1ccccc1 |  | 17 |  | 3 | 

The next lines start with the compound.

Row | Compound | inhibition [2] [%] | inhibition [4] [%] | Ratio [5] | IC50 [1] [nM] | Inhibition [3] [%] | IC50 (Cruzipain) [nM] | inhibition [6] [%] | IC50 (Rhodesain) [nM]
6 | CC(C)CCNC(=O)[C@H](CC(C)C)NC(=O)[C@H]1OC1C(=O)O (single isomer, unassigned) |  |  | 70600 |  |  |  |  | 
7 | CCOC(=O)[C@H]1O[C@H]1C(=O)[C@H](CCc1ccccc1)NC(=O)[C@H](Cc1ccccc1)NC(=O)OCc1ccccc1 | 93 | 98 | 82900 | > 1000 | 42 | 20 | 51 | 3.5
8 | CCOC(=O)[C@@H]1O[C@@H]1C(=O)[C@H](CCc1ccccc1)NC(=O)[C@H](Cc1ccccc1)NC(=O)OCc1ccccc1 | 55 | 80 | 25200 | 400 | -2 | 50 | 47 | 30

Reference: ChEMBL document CHEMBL1140589, “Dipeptidyl-alpha,beta-epoxyesters as potent irreversible inhibitors of the cysteine proteases cruzain and rhodesain” (Bioorg Med Chem Lett, 2007)
